Reference: ChEMBL document CHEMBL4837214, “Design, synthesis, and biological evaluation of novel tetrahydroprotoberberine derivatives to reduce SREBPs expression for the treatment of hyperlipidemia” (Eur J Med Chem, 2021)
Active and inactive are the calls of the source. The calls are words filed in the database; no cut-off is given here.

Columns and labels:
HepG2 [1] = assay: Down regulation of precursor and mature forms of SREBP-1 protein expression in human HepG2 cells after 24 hrs by Western blotting analysis; assay type: functional, cell-based; settings: dose 5-80 µM
Procedure, shortened: (§1)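 HepG2 cells treated 24 h at the indicated doses and lysed in RIPA buffer with protease inhibitors; protein quantified by BCA. Lysates run on 10% SDS-PAGE and blotted to nitrocellulose. After 5% milk block, primary antibody applied overnight at 4 °C and secondary 1 h at room temperature. β-actin served as loading reference.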

HepG2 [2] = assay: Effect on PCSK9 protein expression in human HepG2 cells at 10 uM incubated for 24 hrs by Western blotting analysis; assay type: functional, cell-based; procedure, shortened: as §1
HepG2 [3] = assay: Down regulation of precursor and mature forms of SREBP-2 protein expression in human HepG2 cells after 24 hrs by Western blotting analysis; assay type: functional, cell-based; settings: dose 5-80 µM; procedure, shortened: as §1
HepG2 [4] = assay: Down regulation of FASN gene expression in human HepG2 cells by qRT-PCR analysis; assay type: functional, cell-based
[5] = Cmax in Sprague-Dawley rat at 1 mg/kg, iv measured upto 12 hrs by LC-MS/MS analysis; assay type: ADME, organism-based; design: route intravenous, dose 1 mg/kg, time <=12; settings: in vivo
Procedure, shortened: (§2)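 Six SD rats split into two groups of three, dosed 1 mg/kg IV or 10 mg/kg orally. IV blood drawn at 2, 5, 15, 30 min and 1, 2, 4, 6, 8, 12 h. Oral blood drawn at 5, 15, 30 min and 1, 2, 4, 6, 8, 12, 24 h. Serum drug measured by LC/MS/MS. Parameters are the average of three runs.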

[6] = AUC (0 to infinity) in Sprague-Dawley rat at 1 mg/kg, iv measured upto 12 hrs by LC-MS/MS analysis; assay type: ADME, organism-based; design: route intravenous, dose 1 mg/kg, time <=12; settings: in vivo
Procedure, shortened: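 Six SD rats split into two groups (n=3 each), dosed once either intravenously at 1 mg/kg or orally at 10 mg/kg. Blood sampled at 2 min–12 h after IV dosing and at 5 min–24 h after oral dosing. Serum drug level measured by LC/MS/MS. AUC0-∞ is the mean of three runs.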

HepG2 [7] = assay: Down regulation of LDLR gene expression in human HepG2 cells by qRT-PCR analysis; assay type: functional, cell-based
[8] = Oral bioavailability in Sprague-Dawley rat at 10 mg/kg measured upto 24 hrs by LC-MS/MS analysis; assay type: ADME, organism-based; settings: in vivo; procedure, shortened: as §2
Mus musculus [9] = assay: Hypolipidemic activity in high fat diet-induced C57BL/6J mouse assessed as reduction in SREBPs expression in liver at 170 to 340 mg/kg, po administered daily for 6 weeks by Western blot analysis; assay type: functional, organism-based; settings: dose 170-340 mg/kg
Procedure, shortened: (§3)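 Male C57BL/6J mice, six weeks old, fed a 45%-fat diet (HFD) for 15 weeks; chow-fed mice served as controls. Obese mice were randomized to vehicle (0.1% w/v CMC-Na) or 170 or 340 mg/kg, gavaged daily for 6 weeks while diet continued. Body weight, food intake, organ weights, serum lipids, tissue histology (H&E, Oil red O), liver SREBP blots and liver qPCR followed.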

[10] = Toxicity in high fat diet-induced C57BL/6J mouse assessed as change in spleen morphology at 170 to 340 mg/kg, po administered for 6 weeks by H and E staining-based assay; assay type: organism-based; settings: in vivo, 1008 h, dose 170-340 mg/kg; procedure, shortened: as §3
Mus musculus [11] = assay: Hypolipidemic activity in high fat diet-fed C57BL/6J mouse assessed as increase in brown fat/body weight ratio at 340 mg/kg/day, po administered for 6 weeks; assay type: functional, organism-based; procedure, shortened: as §3
[12] = MRT (0 to infinity) in Sprague-Dawley rat at 1 mg/kg, iv measured upto 12 hrs by LC-MS/MS analysis; assay type: ADME, organism-based; settings: in vivo; procedure, shortened: as §2
[13] = MRT (0 to infinity) in Sprague-Dawley rat at 10 mg/kg, po measured upto 24 hrs by LC-MS/MS analysis; assay type: ADME, organism-based; settings: in vivo; procedure, shortened: as §2

Cmax [5]: 901 ng/mL | AUC(0-inf) [6]: 659 ng·h/mL | bioavailability [8]: 65.1% | MRT inf [12]: 3.18 h | MRT inf [13]: 8.03 h
SMILES: COc1ccc2c(c1OCC1CCCCC1)CN1CCc3cc4c(cc3C1C2)OCO4 (stereo not drawn)
Activity (HepG2 [1]): Dose-Dependent Effect | Activity (HepG2 [2]): inactive | Activity (HepG2 [3]): Dose-Dependent Effect | Activity (HepG2 [4]): Active | Activity (HepG2 [7]): Active | Activity (Mus musculus [9]): Active | Activity [10]: Non-Toxic | Activity (Mus musculus [11]): Active
